Experimental data reported in ChEMBL document CHEMBL1157790, “3'-bromo analogues of pyrimidine nucleosides as a new class of potent inhibitors of Mycobacterium tuberculosis” (J Med Chem, 2010).

What was measured:
Type in all cases: functional
[1] = tested on: Mycobacterium tuberculosis; experiment: Antimycobacterial activity against rifampin-resistant Mycobacterium tuberculosis H37Rv at 1 to 2 ug/ml by radiometric BACTEC assay
In short: (§1)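 Isoniazid- or rifampicin-resistant H37Rv, growing inoculum 2.5-5.0 × 10⁵ CFU/vial, in radiometric 7H12 (BACTEC 12B) medium at 37 °C with two-fold compound dilutions. Growth index read daily in a BACTEC 460 until the 1:100 inoculum control reached GI 30. Percent inhibition = GI test/GI control × 100.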

[2] = tested on: Mycobacterium tuberculosis; experiment: Antimycobacterial activity against isoniazid-resistant Mycobacterium tuberculosis H37Rv at 2 ug/ml by radiometric BACTEC assay; in short: as §1
[3] = tested on: Mycobacterium tuberculosis; experiment: Antimycobacterial activity against isoniazid-resistant Mycobacterium tuberculosis H37Rv at 10 ug/ml by radiometric BACTEC assay; in short: as §1
[4] = tested on: Mycobacterium tuberculosis; experiment: Antimycobacterial activity against rifampin-resistant Mycobacterium tuberculosis H37Rv at 10 ug/ml by radiometric BACTEC assay; in short: as §1
[5] = tested on: Mycobacterium tuberculosis; experiment: Antimycobacterial activity against isoniazid-resistant Mycobacterium tuberculosis H37Rv at 25 ug/ml by radiometric BACTEC assay; in short: as §1
[6] = tested on: Mycobacterium tuberculosis; experiment: Antimycobacterial activity against rifampin-resistant Mycobacterium tuberculosis H37Rv at 5 to 10 ug/ml by radiometric BACTEC assay; in short: as §1
[7] = tested on: Mycobacterium tuberculosis; experiment: Antimycobacterial activity against rifampin-resistant Mycobacterium tuberculosis H37Rv at 2 ug/ml by radiometric BACTEC assay; in short: as §1
[8] = tested on: Mycobacterium tuberculosis; experiment: Antimycobacterial activity against rifampin-resistant Mycobacterium tuberculosis H37Rv at 1 ug/ml by radiometric BACTEC assay; in short: as §1

In the case of `Cc1cn([C@@H]2O[C@H](CO)[C@@H](Br)[C@@H]2O)c(=O)[nH]c1=O`, the “inhibition (INH)” value [1] is reported as 50%, the inhibition at 2 µg/mL [2] is reported as 50% and the inhibition at 10 µg/mL [3] is reported as 75%. It also gave an inhibition at 10 µg/mL [4] of 70%.

`Cc1cn([C@H]2C[C@H](Br)[C@@H](CO)O2)c(=O)[nH]c1=O` was tested, and the inhibition at 25 µg/mL [5] was 75%, the “inhibition (INH)” value [6] was 50% and the inhibition at 10 µg/mL [3] was 50%.

`CO[C@H]1/C=C/O[C@@]2(C)Oc3c(C)c(O)c4c(O)c(c(/C=N/N5CCN(C)CC5)c(O)c4c3C2=O)NC(=O)/C(C)=C\C=C\[C@H](C)[C@H](O)[C@@H](C)[C@@H](O)[C@@H](C)[C@H](OC(C)=O)[C@@H]1C` [RIFAMPIN] was tested, and the inhibition at 2 µg/mL [7] was 0%.

`NNC(=O)c1ccncc1` [ISONIAZID] showed an inhibition at 2 µg/mL [2] of 0% and an inhibition at 1 µg/mL [8] of 100%.
